Test results: ChEMBL document CHEMBL4020814, “Synthesis, Binding Mode, and Antihyperglycemic Activity of Potent and Selective (5-Imidazol-2-yl-4-phenylpyrimidin-2-yl)[2-(2-pyridylamino)ethyl]amine Inhibitors of Glycogen Synthase Kinase 3” (J Med Chem, 2017)
Calls of active or inactive are those of the source. The calls are words filed in the database; no cut-off is given here.

Assays:
Mus musculus [1] = test: Antidiabetic activity in diabetic db/db mouse assessed as reduction in plasma glucose AUC administered orally at 4.5 and 0.5 hrs prior to oral glucose challenge by oral glucose tolerance test; type: functional
In short: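 db/db mice, 6–8 per group, fasted ~6 h, dosed orally at 30 mg/kg at −4.5 and −0.5 h before oral glucose challenge. Efficacy is the percent reduction in plasma glucose AUC versus untreated animals. Vehicle was 15% captisol, 1% CMC or pH-adjusted water.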

Rattus norvegicus [2] = test: Antihyperglycemic activity in diabetic ZDF fa/fa rat assessed as plasma glucose levels at 30 mg/kg, po administered as single dose measured after 60 mins (reference value: 500 to 550 mg/dl); type: functional
In short: (§1)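 Twelve-week-old male ZDF (fa/fa) rats with fasted basal glucose of 500–550 mg/dL, food removed 3–4 h before dosing. A single oral dose was given with vehicle 15% captisol. Plasma glucose and insulin were measured from serial tail-snip bleeds, n = 8/group, mean ± SEM.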

[3] = Inhibition of GSK3 expressed in CHO-IR cells expressing human insulin receptor assessed as glycogen synthase activation after 30 mins by filter paper assay; type: cell-based, Cavia porcellus
Mus musculus [4] = test: Antiobesity activity in diabetic […] mouse assessed as improvement in glucose tolerance administered at 30 mg/kg, po measured post glucose challenge by oral glucose tolerance test relative to control; type: functional, organism-based
In short: (§2)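 ob/ob mice aged 9–10 weeks, 6–8 per group, given an oral glucose tolerance test with oral dosing at −4.5 and −0.5 h (vehicle captisol). Plasma glucose and insulin were measured after the glucose challenge. Values are mean ± SEM.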

Rattus norvegicus [5] = test: Antihyperglycemic activity in diabetic ZDF fa/fa rat assessed as plasma glucose levels at 5 mg/kg, iv prime dose with continuous infusion at 64 ug/kg/min for 4 days (reference value: 223 +/- 18 mg/dL); type: functional
Mus musculus [6] = test: Antiobesity activity in diabetic […] mouse assessed as improvement in glucose tolerance administered at 30 mg/kg, po measured post glucose challenge and measured after 20 hrs post compound dose by oral glucose tolerance test relative to control; type: functional, organism-based
Rattus norvegicus [7] = test: Antidiabetic activity in diabetic ZDF fa/fa rat assessed as reduction in plasma glucose AUC at 8 mg/kg administered 4.5 and 0.5 hrs prior to oral glucose challenge by oral glucose tolerance test; type: functional; set-up: scale not given: the % may be the effect or the level left
In short: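 Obese 10-week-old ZDF (fa/fa) rats, n = 8/group, fasted overnight, given 8 mg/kg orally at 4.5 and 0.5 h before oral glucose challenge. Efficacy is the percent reduction in plasma glucose AUC versus untreated animals. Formulations were 15% captisol, 1% CMC or water with pH adjusted.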

[8] = Inhibition of human phosphatidylinositol (PI) 3-kinase using PI as substrate after 1 hr by scintillation counting method
[9] = Inhibition of rat AMP kinase using SAMS peptide substrate in the presence of AMP after 1 hr by scintillation counting method
In short: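 Kinase buffer: 50 mmol/L Tris-HCl pH 7.5, 10 mmol/L MgCl2, 1 mmol/L EGTA, 1 mmol/L DTT, 25 mmol/L β-glycerophosphate, 1 mmol/L NaF, 0.01% BSA. It contained kinase, peptide substrate and activators. Compound was added in DMSO with 1 μmol/L final ATP. PKC-ζ, AMPK and pdk1 were commercial enzymes.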

Mus musculus [10] = organism: Mus musculus; test: Antidiabetic activity in streptozotocin-treated mouse fed with high fat diet assessed as reduction in post-challenge glucose AUC; type: functional; set-up: scale not given: the % may be the effect or the level left
In short: (§3)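 Mice on a high-fat diet with intermittent streptozotocin were dosed orally at −4.5 and −0.5 h before oral glucose challenge. Post-challenge glucose AUC and insulin were measured.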

[11] = Inhibition of human DNA-dependent protein kinase using PI as substrate after 1 hr by scintillation counting method
[12] = Inhibition of human GSK3 using biotin-CREB peptide substrate after 1 hr by scintillation counting method
[13] = Inhibition of human phosphodiesterase 3 using cAMP substrate after 20 mins by scintillation counting
Rattus norvegicus [14] = test: Antidiabetic activity in 12 weeks old obese ZDF fa/fa rat assessed as increase in plasma glucose disposal at 30 mg/kg dosed at 4.5 and 0.5 hrs prior to oral glucose challenge by oral glucose tolerance test; type: functional, organism-based
[15] = Volume of distribution at steady state in iv dosed diabetic ZDF rat; type: ADME, organism-based; conditions: in vivo, read-out: Vdss
In short: (§4)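 ZDF (fa/fa) rats dosed intravenously; clearance and steady-state volume of distribution derived from plasma concentration–time data.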

Angiopoietin-1 receptor = Angiopoietin-1 receptor (Homo sapiens, UniProt Q02763)
Rattus norvegicus [16] = test: Toxicity in diabetic ZDF rat assessed as increase in cyclin D1 mRNA levels in colon administered at 130 mg/kg/day infused over 20 hrs; type: organism-based; conditions: in vivo
Rattus norvegicus [17] = test: Toxicity in diabetic ZDF rat assessed as increase in cyclin D1 mRNA levels in adipose tissue administered at 130 mg/kg/day infused over 20 hrs; type: organism-based; conditions: in vivo
[18] = Oral bioavailability in diabetic ZDF fa/fa rat at 8 mg/kg administered 4.5 and 0.5 hrs prior to oral glucose challenge; type: ADME, organism-based; conditions: in vivo
[19] = AUC in po dosed diabetic ZDF rat; type: ADME, organism-based; conditions: in vivo
Rattus norvegicus [20] = test: Effect on plasma insulin level in lean ZDF fa/fa rat at 30 mg/kg dosed at 4.5 and 0.5 hrs prior to oral glucose challenge measured at 25 mins (reference value: 0.4 +/- 0.1 ng/ml); type: ADME, organism-based; conditions: in vivo
[21] = Half life in diabetic ZDF fa/fa rat at 8 mg/kg administered 4.5 and 0.5 hrs prior to oral glucose challenge; type: ADME, organism-based; conditions: in vivo
Rattus norvegicus [22] = test: Effect on plasma insulin level in lean ZDF fa/fa rat at 30 mg/kg dosed at 4.5 and 0.5 hrs prior to oral glucose challenge measured at -250 mins (reference value: 0.2 +/- 0.1 ng/ml); type: ADME, organism-based; conditions: in vivo
[23] = molecular target: Casein kinase I isoform epsilon (Homo sapiens, UniProt P49674); test: Inhibition of human CK1epsilon using biotin peptide substrate after 1 hr by scintillation counting method
[24] = Plasma concentration in diabetic db/db mouse at 30 mg/kg administered at 4.5 and 0.5 hrs prior to oral glucose challenge measured 20 mins post second dose; conditions: plasma
Rattus norvegicus [25] = test: Toxicity in diabetic ZDF rat assessed as increase in beta-catenin mRNA levels in colon administered at 130 mg/kg/day infused over 20 hrs; type: organism-based; conditions: in vivo
Rattus norvegicus [26] = test: Reduction in plasma insulin level in diabetic ZDF fa/fa rat at 30 mg/kg, po administered as single dose measured after 60 mins; type: ADME, organism-based; conditions: in vivo, 1 h; in short: as §1
Rattus norvegicus [27] = test: Effect on plasma insulin level in diabetic ZDF fa/fa rat assessed as plasma insulin levels at 5 mg/kg, iv prime dose with continuous infusion at 64 ug/kg/min for 4 days (reference value: 3.9 +/- 0.6 ng/ml); type: ADME, organism-based; conditions: in vivo, 96 h
Rattus norvegicus [28] = test: Effect on plasma insulin level in obese ZDF fa/fa rat at 30 mg/kg dosed at 4.5 and 0.5 hrs prior to oral glucose challenge measured at -45 mins (reference value: 6.9 +/- 0.3 ng/ml); type: ADME, organism-based; conditions: in vivo
Rattus norvegicus [29] = test: Toxicity in diabetic ZDF rat assessed as increase in cyclin D1 mRNA levels in brain administered at 130 mg/kg/day infused over 20 hrs; type: organism-based; conditions: in vivo
Mus musculus [30] = test: Effect on insulin level in diabetic db/db mouse at 30 mg/kg administered at 4.5 and 0.5 hrs prior to oral glucose challenge; type: ADME, organism-based; conditions: in vivo
In short: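 db/db mice, 6–8 per group, fasted ~6 h (food removed 3 h before prebleed), dosed orally at −4.5 and −0.5 h relative to oral glucose (vehicle 10% captisol). Tail-snip blood glucose was read by glucometer or analyzer; plasma insulin was measured by ELISA.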

Rattus norvegicus [31] = test: Effect on plasma insulin level in obese ZDF fa/fa rat at 30 mg/kg dosed at 4.5 and 0.5 hrs prior to oral glucose challenge measured at -250 mins (reference value: 7.2 +/- 0.6 ng/ml); type: ADME, organism-based; conditions: in vivo
Rattus norvegicus [32] = test: Effect on plasma glucose levels in lean ZDF fa/fa rat administered at 30 mg/kg dosed at 4.5 and 0.5 hrs prior to oral glucose challenge by oral glucose tolerance test; type: ADME, organism-based; conditions: in vivo
Rattus norvegicus [33] = test: Effect on plasma insulin level in lean ZDF fa/fa rat at 30 mg/kg dosed at 4.5 and 0.5 hrs prior to oral glucose challenge measured at -45 mins (reference value: 0.2 +/- 0.1 ng/ml); type: ADME, organism-based; conditions: in vivo
Rattus norvegicus [34] = test: Toxicity in diabetic ZDF rat assessed as increase in cyclin D1 mRNA levels in lung administered at 130 mg/kg/day infused over 20 hrs; type: organism-based; conditions: in vivo
Rattus norvegicus [35] = test: Toxicity in diabetic ZDF rat assessed as increase in beta-catenin mRNA levels in adipose tissue administered at 130 mg/kg/day infused over 20 hrs; type: organism-based; conditions: in vivo
Mus musculus [36] = organism: Mus musculus; test: Effect on insulin levels in streptozotocin-treated mouse fed with high fat diet; type: ADME; conditions: in vivo; in short: as §3
[37] = Clearance in iv dosed diabetic ZDF rat; type: ADME, organism-based; conditions: in vivo; in short: as §4
Rattus norvegicus [38] = test: Effect on plasma insulin level in lean ZDF fa/fa rat at 30 mg/kg dosed at 4.5 and 0.5 hrs prior to oral glucose challenge measured at 60 mins (reference value: 0.3 +/- 0.1 ng/ml); type: ADME, organism-based; conditions: in vivo, 1 h
[39] = Half life in po dosed diabetic ZDF rat; type: ADME, organism-based; conditions: in vivo
Rattus norvegicus [40] = test: Toxicity in diabetic ZDF rat assessed as increase in beta-catenin mRNA levels in liver administered at 130 mg/kg/day infused over 20 hrs; type: organism-based; conditions: in vivo
Mus musculus [41] = test: Effect on insulin level in diabetic ob/ob mouse administered at 30 mg/kg, po measured post glucose challenge; type: ADME, organism-based; conditions: in vivo; in short: as §2
Mus musculus [42] = test: Effect on urine glucose levels in diabetic db/db mouse administered orally at 4.5 and 0.5 hrs prior to oral glucose challenge; type: ADME; conditions: in vivo
[43] = Cmax in po dosed diabetic ZDF rat; type: ADME, organism-based; set-up: route oral; conditions: in vivo
Rattus norvegicus [44] = test: Toxicity in diabetic ZDF rat assessed as increase in beta-catenin mRNA levels in lungs administered at 130 mg/kg/day infused over 20 hrs; type: organism-based; conditions: in vivo
[45] = Stability in human liver microsomes assessed as half life; type: ADME, microsome
Rattus norvegicus [46] = test: Effect on plasma insulin level in obese ZDF fa/fa rat at 30 mg/kg dosed at 4.5 and 0.5 hrs prior to oral glucose challenge measured at 60 mins (reference value: 7.8 +/- 0.8 ng/ml); type: ADME, organism-based; conditions: in vivo
[47] = Oral bioavailability in diabetic ZDF rat; type: ADME, organism-based; conditions: in vivo
Rattus norvegicus [48] = test: Toxicity in diabetic ZDF rat assessed as increase in beta-catenin mRNA levels in brain administered at 130 mg/kg/day infused over 20 hrs; type: organism-based; conditions: in vivo
Rattus norvegicus [49] = test: Toxicity in diabetic ZDF rat assessed as increase in cyclin D1 mRNA levels in liver administered at 130 mg/kg/day infused over 20 hrs; type: organism-based; conditions: in vivo
Rattus norvegicus [50] = test: Effect on plasma insulin level in obese ZDF fa/fa rat at 30 mg/kg dosed at 4.5 and 0.5 hrs prior to oral glucose challenge measured at 25 mins (reference value: 8.5 +/- 0.7 ng/ml); type: ADME, organism-based; conditions: in vivo

Chain of Casein kinase I isoform epsilon (P49674 whole entry, canonical isoform): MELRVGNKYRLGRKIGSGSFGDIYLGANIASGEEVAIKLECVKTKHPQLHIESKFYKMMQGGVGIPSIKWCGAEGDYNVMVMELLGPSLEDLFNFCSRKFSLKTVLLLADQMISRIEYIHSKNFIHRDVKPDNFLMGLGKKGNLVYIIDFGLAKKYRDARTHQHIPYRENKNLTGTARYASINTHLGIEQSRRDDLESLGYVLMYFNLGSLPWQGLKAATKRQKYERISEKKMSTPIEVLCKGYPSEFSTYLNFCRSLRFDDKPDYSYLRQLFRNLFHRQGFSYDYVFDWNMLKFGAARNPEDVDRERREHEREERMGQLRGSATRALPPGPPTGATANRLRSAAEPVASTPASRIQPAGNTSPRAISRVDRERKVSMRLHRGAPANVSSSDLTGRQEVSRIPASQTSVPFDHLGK
Chain of Angiopoietin-1 receptor (Q02763 whole entry, the tested form may be a part): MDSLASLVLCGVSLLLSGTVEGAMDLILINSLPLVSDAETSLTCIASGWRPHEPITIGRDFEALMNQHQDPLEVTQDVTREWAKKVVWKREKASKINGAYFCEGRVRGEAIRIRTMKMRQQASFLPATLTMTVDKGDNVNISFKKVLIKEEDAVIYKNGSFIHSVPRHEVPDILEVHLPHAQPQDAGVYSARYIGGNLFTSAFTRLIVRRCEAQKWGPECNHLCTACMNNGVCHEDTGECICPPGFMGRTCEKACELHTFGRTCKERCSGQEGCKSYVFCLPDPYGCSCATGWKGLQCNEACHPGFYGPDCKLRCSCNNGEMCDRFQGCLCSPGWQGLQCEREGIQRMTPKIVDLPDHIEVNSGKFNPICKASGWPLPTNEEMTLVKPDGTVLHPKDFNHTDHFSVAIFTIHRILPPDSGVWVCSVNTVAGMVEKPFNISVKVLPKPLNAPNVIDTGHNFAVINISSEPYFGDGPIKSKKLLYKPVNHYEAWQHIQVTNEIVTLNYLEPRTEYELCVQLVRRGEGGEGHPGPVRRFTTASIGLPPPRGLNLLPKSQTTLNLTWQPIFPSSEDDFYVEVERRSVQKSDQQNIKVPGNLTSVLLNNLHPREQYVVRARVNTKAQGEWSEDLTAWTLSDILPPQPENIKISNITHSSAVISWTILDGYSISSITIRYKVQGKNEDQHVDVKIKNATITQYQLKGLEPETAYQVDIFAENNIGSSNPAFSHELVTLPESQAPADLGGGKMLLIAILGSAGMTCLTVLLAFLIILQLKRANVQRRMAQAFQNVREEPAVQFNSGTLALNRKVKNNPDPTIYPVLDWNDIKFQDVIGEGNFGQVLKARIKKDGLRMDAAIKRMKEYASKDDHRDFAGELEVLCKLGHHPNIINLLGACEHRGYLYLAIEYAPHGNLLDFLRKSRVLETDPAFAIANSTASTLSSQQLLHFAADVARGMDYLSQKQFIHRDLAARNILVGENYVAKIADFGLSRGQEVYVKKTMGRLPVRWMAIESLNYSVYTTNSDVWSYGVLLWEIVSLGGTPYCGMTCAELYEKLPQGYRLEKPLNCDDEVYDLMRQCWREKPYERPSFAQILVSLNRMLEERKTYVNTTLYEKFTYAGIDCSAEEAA

Cc1cnc(-c2cnc(NCCNc3ccc(C#N)cn3)nc2-c2ccc(Cl)cc2Cl)[nH]1 [LADUVIGLUSIB]
Activity (Mus musculus [1]): Dose-dependent effect
Activity (Rattus norvegicus [2]): >=150 mg/dl
EC50 [3]: 0.77 µM
Activity (Mus musculus [4]): Active
Activity (Rattus norvegicus [5]): 116 mg/dL
Activity (Mus musculus [6]): Active
Activity (Rattus norvegicus [7]): 38%
IC50 [8]: > 10 µM
IC50 [9]: > 10 µM
Activity (Mus musculus [10]): 53%
IC50 [11]: > 10 µM
IC50 [12]: 0.005 µM
Ki [13]: 8.3 µM
Activity (Rattus norvegicus [14]): Active

Cc1c[nH]c(-c2cnc(NCCNc3ccc(C#N)cn3)nc2-c2ccc(Cl)cc2Cl)n1 [LADUVIGLUSIB]
Vd [15]: 3.6 L/kg
IC50 (Angiopoietin-1 receptor): > 5 µM
Activity (Rattus norvegicus [16]): Non-Toxic
Activity (Rattus norvegicus [17]): Non-Toxic
bioavailability [18]: 36%
AUC [19]: 1420 ng·h/mL
Activity (Rattus norvegicus [20]): 0.6 ng/mL
half-life [21]: 1.53 h
Activity (Rattus norvegicus [22]): 0.3 ng/mL
IC50 [23]: > 5 µM
concentration at 20 min [24]: 15000 ng/mL
Activity (Rattus norvegicus [25]): Non-Toxic
Activity (Rattus norvegicus [26]): Toxic
Activity (Rattus norvegicus [27]): 3.1 ng/mL
Activity (Rattus norvegicus [28]): 5.3 ng/mL
Activity (Rattus norvegicus [29]): Non-Toxic
Activity (Mus musculus [30]): Non-Toxic
Activity (Rattus norvegicus [31]): 6.3 ng/mL
Activity (Rattus norvegicus [32]): Non-Toxic
Activity (Rattus norvegicus [33]): 0.3 ng/mL
Activity (Rattus norvegicus [34]): Non-Toxic
Activity (Rattus norvegicus [35]): Non-Toxic
Activity (Mus musculus [36]): Toxic
clearance [37]: 43 mL/min/kg
Activity (Rattus norvegicus [38]): 0.4 ng/mL
half-life [39]: 1.53 to 1.63 h
Activity (Rattus norvegicus [40]): Non-Toxic
Activity (Mus musculus [41]): Toxic
Activity (Mus musculus [42]): Non-Toxic
Cmax [43]: 400 ng/mL
Activity (Rattus norvegicus [44]): Non-Toxic
half-life [45]: 1.82 h
Activity (Rattus norvegicus [46]): 5.2 ng/mL
bioavailability [47]: 36 to 43%
Activity (Rattus norvegicus [48]): Non-Toxic
Activity (Rattus norvegicus [49]): Non-Toxic
Activity (Rattus norvegicus [50]): 4.8 ng/mL
